Molecules are shown by their SMILES. Calls of active or inactive are those of the source.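 How the source made its calls, unless noted: active means GFP response above 150% of the DMSO level; inconclusive means fewer than 70 events counted for a yeast strain; inactive means the rest.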

Test [1] is described as follows: hit retest on RPL19A-GFP reporter strain – cell-based, S. cerevisiae, flow cytometry, cherry picks, mother/daughter gates, confirmation (AID 2270;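 active means GFP response below 50% of the DMSO control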). Particulars: 3 h, at 10 µM, stronger effect = lower value, 100 = same GFP as DMSO wells. A general note: Flow cytometry measures light scatter and fluorescence of single cells or particles in a stream.
Test [2] can be described thus: yeast TOR pathway reporter LAP4-GFP change – cell-based, cherry picks, flow cytometry, mother/daughter gates, confirmation (AID 2271;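 active means GFP response above 150% of the DMSO control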;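 further: ratio of sample to DMSO plate mean so 100% equals DMSO level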). Particulars: S. cerevisiae LAP4-GFP strain, 3 h, at 10 µM, stronger effect = higher value, 100 means same as DMSO control. A digest of the protocol:
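Material: Alexa 633-stained baker's yeast GFP-fusion strain; Compound dosing: single test-compound dose, 10 µM final; Incubation: 30 °C, 3 h compound incubation, rotating; Detection: HT flow cytometry, GFP fluorescence channel; Control set: positive rapamycin (400 ng/mL), negative DMSO.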

Test [3] is described as follows: TOR pathway reporter MEP2-GFP, retest of hits – S. cerevisiae, flow cytometry GFP, cherry picks, confirmation (AID 2272;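 active means GFP response above 150% of the DMSO control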;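 further: ratio of well signal to plate DMSO mean so 100% equals DMSO level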). Particulars: S. cerevisiae MEP2-GFP strain, 3 h, at 10 µM, stronger effect = higher value.
Test [4] in a line: yeast AGP1-GFP fluorescence change, single-dose – cell-based, flow cytometry, S. cerevisiae, cherry picks, confirmation (AID 2273).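 Further: median GFP channel fluorescence over the whole cell population gate.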 Conditions: S. cerevisiae AGP1-GFP strain, 3 h, at 10 µM.
The nature of test [5]: TOR pathway CIT2 reporter hit retest – S. cerevisiae, GFP fusion, cherry picks, mother/daughter gates, confirmation (AID 2274). Conditions: S. cerevisiae CIT2-GFP strain, flow cytometry, 3 h, at 10 µM, stronger effect = higher value.
The mark [6] stands for this setting: measured here: daughter cell gate.
Where [7] appears, read: measured here: mother cell gate.
Setting [8] is: measured here: daughter cell gate response.
Where [9] appears, read: measured here: mother cell gate response.

Turning to `Cc1ccc(N2CCN(C(=O)c3ccccc3Br)CC2)c(C)c1`, the GFP response vs DMSO in test [1] was 100% (inactive); in test [1] (setting [6]), 97.6%; in test [1] (setting [7]), 101%; in test [3], 98.3% (inactive). For the same compound, the figures for the GFP response relative to DMSO in test [2], in test [2] (setting [8]) and in test [2] (setting [9]) were 95.4% (inactive), 92.8% and 96.1%, respectively. Moreover, the GFP response, % of DMSO in test [4] is 92.1% (inactive); in test [5], 96.9% (inactive); in test [5] (setting [6]), 97.2%; in test [5] (setting [7]) it was 96.1%.
Turning to `C/C(=N\NC(=O)c1nonc1N)c1cccs1`, the GFP response vs DMSO is 98.2% (inactive) in test [1], 98.8% in test [1] (setting [6]), 98.1% in test [1] (setting [7]) and 99.5% (inactive) in test [3]. Also, the GFP response relative to DMSO in test [2] was 102% (inactive); in test [2] (setting [8]) it was 99.3%; in test [2] (setting [9]), 100%. For the same compound, the GFP response, % of DMSO in test [4] was 94.5% (inactive); in test [5], 99.3% (inactive); in test [5] (setting [6]), 98.3%; in test [5] (setting [7]), 98%.
As to `O=C(Nc1nc(-c2ccc(Cl)cc2)cs1)c1cccnc1`, the GFP response vs DMSO in test [1] is 96.8% (inactive); in test [1] (setting [6]), 87.8%; in test [1] (setting [7]), 98.3%; in test [3], 99% (inactive). For the same compound, the GFP response relative to DMSO is 105% (inactive) in test [2], 101% in test [2] (setting [8]) and 104% in test [2] (setting [9]). Further, the GFP response, % of DMSO in test [4] was 99.4% (inactive); in test [5] it was 95.9% (inactive); in test [5] (setting [6]), 93.8%; in test [5] (setting [7]), 95.6%.
With `CCOC(=O)CNc1c(-c2ccc(O)cc2)nc2ccccn12`, the GFP response vs DMSO in test [1] is 98.5% (inactive); in test [1] (setting [6]), 99.3%; in test [1] (setting [7]), 98%; in test [3], 97.2% (inactive). Moreover, the GFP response relative to DMSO in test [2] is 100% (inactive); in test [2] (setting [8]) it was 104%; in test [2] (setting [9]), 98.4%. Moreover, the GFP response, % of DMSO in test [4] is 104% (inactive); in test [5] it was 101% (inactive); in test [5] (setting [6]) it was 103%; in test [5] (setting [7]), 103%.
With `Cc1occc1-c1nnc(-c2cc([N+](=O)[O-])cc([N+](=O)[O-])c2)o1`, the GFP response vs DMSO in test [1] is 88.1% (inactive); in test [1] (setting [6]) it was 82.8%; in test [1] (setting [7]), 85.9%; in test [3], 123% (inactive). Moreover, the GFP response relative to DMSO is 142% (inactive) in test [2], 126% in test [2] (setting [8]) and 149% in test [2] (setting [9]). Also, the GFP response, % of DMSO in test [4] is 135% (inactive); in test [5] it was 87.2% (inactive); in test [5] (setting [6]), 85.7%; in test [5] (setting [7]), 81.8%.
In the case of `CCSc1nnc(NC(=O)c2nc(S(=O)(=O)Cc3ccc(F)cc3)ncc2Cl)s1`, the GFP response vs DMSO in test [1] was 102% (inactive); in test [1] (setting [6]), 99%; in test [1] (setting [7]), 103%; in test [3], 104% (inactive). Further, the GFP response relative to DMSO in test [2] is 103% (inactive); in test [2] (setting [8]), 108%; in test [2] (setting [9]), 103%. Besides, the GFP response, % of DMSO is 102% (inactive) in test [4], 112% (inactive) in test [5], 110% in test [5] (setting [6]) and 113% in test [5] (setting [7]).
For `Cc1ccc(C(=O)Oc2oc(-c3ccco3)nc2C=Nc2ccc(Cl)cc2)cc1`, the GFP response vs DMSO is 102% (inactive) in test [1], 98.3% in test [1] (setting [6]), 98.8% in test [1] (setting [7]) and 110% (inactive) in test [3]. The GFP response relative to DMSO in test [2] was 207% (active); in test [2] (setting [8]) it was 168%; in test [2] (setting [9]), 205%. Moreover, the GFP response, % of DMSO in test [4] was 93.8% (inactive); in test [5] it was 106% (inactive); in test [5] (setting [6]) it was 111%; in test [5] (setting [7]) it was 98%.
For the compound `CCN(Cc1ccccc1)S(=O)(=O)c1ccc(C(=O)Nc2nnc(C)o2)cc1`, the GFP response vs DMSO in test [1] is 97.2% (inactive); in test [1] (setting [6]) it was 98.5%; in test [1] (setting [7]) it was 98.6%; in test [3], 102% (inactive). The GFP response relative to DMSO is 102% (inactive) in test [2], 102% in test [2] (setting [8]) and 107% in test [2] (setting [9]). Also, the GFP response, % of DMSO in test [4] is 100% (inactive); in test [5], 101% (inactive); in test [5] (setting [6]), 102%; in test [5] (setting [7]), 101%.
As for `Cc1ccc(CN2CCSc3sccc3C2=O)cc1`, the GFP response vs DMSO in test [1] was 84.4% (inactive); in test [1] (setting [6]), 83.1%; in test [1] (setting [7]), 85.5%; in test [3], 96.8% (inactive). In addition, the results for the GFP response relative to DMSO in test [2], in test [2] (setting [8]) and in test [2] (setting [9]) were 142% (inactive), 130% and 145%, respectively. Besides, the GFP response, % of DMSO in test [4] is 97.1% (inactive); in test [5], 75.5% (inactive); in test [5] (setting [6]), 72.1%; in test [5] (setting [7]) it was 76%.
On to `Cc1ccc(S(=O)(=O)c2ccc([N+](=O)[O-])cn2)cc1`, for which the GFP response vs DMSO is 93.2% (inactive) in test [1], 99.5% in test [1] (setting [6]), 84.5% in test [1] (setting [7]) and 139% (inactive) in test [3]. Besides, the GFP response relative to DMSO in test [2] is 185% (active); in test [2] (setting [8]) it was 156%; in test [2] (setting [9]), 177%. Also, the GFP response, % of DMSO was 115% (inactive) in test [4], 103% (inactive) in test [5], 114% in test [5] (setting [6]) and 93.4% in test [5] (setting [7]).
For the compound `CCN(CC)CCCN(Cc1cc2cc3c(cc2[nH]c1=O)OCO3)C(=S)Nc1ccccc1`, the GFP response vs DMSO in test [1] was 87.4% (inactive); in test [1] (setting [6]), 74.2%; in test [1] (setting [7]) it was 80.4%; in test [3] it was 139% (inactive). In addition, the GFP response relative to DMSO in test [2] was 135% (inactive); in test [2] (setting [8]), 104%; in test [2] (setting [9]) it was 131%. Also, the GFP response, % of DMSO in test [4] is 133% (inactive); in test [5], 126% (inactive); in test [5] (setting [6]), 103%; in test [5] (setting [7]) it was 120%.
With `O=C(Nc1ccccc1)c1c(F)cccc1F`, the GFP response vs DMSO in test [1] was 103% (inactive); in test [1] (setting [6]), 103%; in test [1] (setting [7]) it was 103%; in test [3], 105% (inactive). Also, the GFP response relative to DMSO in test [2] was 97% (inactive); in test [2] (setting [8]), 97.5%; in test [2] (setting [9]) it was 96.2%. Also, the GFP response, % of DMSO in test [4] is 102% (inactive); in test [5], 106% (inactive); in test [5] (setting [6]), 103%; in test [5] (setting [7]), 107%.
Turning to `O=C(O)c1ccc(SCc2cnc(Cl)s2)cc1`, the GFP response vs DMSO is 104% (inactive) in test [1], 96.7% in test [1] (setting [6]), 103% in test [1] (setting [7]) and 110% (inactive) in test [3]. In addition, the values for the GFP response relative to DMSO in test [2], in test [2] (setting [8]) and in test [2] (setting [9]) were 116% (inactive), 99% and 112%, respectively. Also, the GFP response, % of DMSO in test [4] is 114% (inactive); in test [5] it was 108% (inactive); in test [5] (setting [6]) it was 101%; in test [5] (setting [7]) it was 104%.

For the origin of these results see PubChem BioAssay.
